M18AAP inhibitor: blocks P. falciparum M18 aspartyl aminopeptidase | recombinant PfM18AAP, H-Glu-NHMec fluorogenic cleavage | inhibition, % at 7.35 µM | 1.2% of 290,000 active | AID 1822;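 active = inhibition above the campaign mean inhibition over all tested compounds plus 3 SD, cut at about 28% in these data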
IMP-1 inh-1: blocks Pseudomonas aeruginosa IMP-1 metallo-beta-lactamase. purified IMP-1, nitrocefin hydrolysis, epi-absorbance fluorescence. inhibition, % at 5.6 µM. 0.45% of 290,000 active;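 active = inhibition above the mean plus 3 SD of all compounds in the same screening run, cut at about 4.5% in these data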
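System: purified IMP-1; amount: IMP-1 0.2 nM before substrate addition; compound: single dose, 5.6 µM; times: 25 °C, 15 min preincubation, 25 min reaction; signal: Epi-absorbance via hydrolysed-nitrocefin quenching of white-plate fluorescence, 480/530 nm, EDTA stop; benchmarks: DMSO with and without IMP-1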
CTSL1 counter: counter-screen for PFM18AAP inhibitors: inhibitors of F. hepatica cathepsin L1. recombinant F. hepatica cathepsin L1, Z-Leu-Arg-MCA fluorescence. inhibition, % at 5.96 µM. 0.49% of 300,000 active. AID 1906;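 active = inhibition above the mean of all tested compounds plus 3 SD, set per screening campaign, cut at about 17% in these data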
VIM-2 inhibitor: inhibitors of Pseudomonas aeruginosa VIM-2 metallo-beta-lactamase; 0.89% of 290,000 active; AID 1527; inhibition, % at 5.6 µM; purified VIM-2, nitrocefin hydrolysis, epi-absorbance fluorescence;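 active = inhibition above the mean of all tested compounds plus 3 SD, cutoff set per screening run, cut at about 7.5% in these data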;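 also: red hydrolysis product quenches plate fluorescence so inhibitors raise well fluorescence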
IMP-1 inh-2: selectivity counter-screen for VIM-2 inhibitors: IMP-1 metallo-beta-lactamase inhibitors; shares compounds with VIM-2 inhibitor; purified IMP-1, nitrocefin hydrolysis, epi-absorbance fluorescence; inhibition, % at 5.6 µM; 1,300 tested, under 10 active; AID 1856; call rule not given here
VIM-2 FRET ctr: counter-screen for VIM-2 inhibitors: epi-absorbance artifacts via FRET; 23% of 1,300 active; shares compounds with VIM-2 inhibitor; inhibition, % at 5.6 µM; purified VIM-2, CCF2 FRET substrate hydrolysis; AID 1857;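 active = inhibition above the mean of all tested compounds plus 3 SD, cut at about 19% in these data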
TEM-1 counter: blocks E. coli TEM-1 beta-lactamase in VIM-2 selectivity screen. shares compounds with VIM-2 inhibitor. Purified TEM-1, nitrocefin hydrolysis, epi-absorbance fluorescence. inhibition, % at 5.6 µM. 3% of 1,300 active;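 active = inhibition above that campaign's mean inhibition plus 3 SD, cut at about 0.46% in these data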
Target sequence (P62593 whole entry, looked up): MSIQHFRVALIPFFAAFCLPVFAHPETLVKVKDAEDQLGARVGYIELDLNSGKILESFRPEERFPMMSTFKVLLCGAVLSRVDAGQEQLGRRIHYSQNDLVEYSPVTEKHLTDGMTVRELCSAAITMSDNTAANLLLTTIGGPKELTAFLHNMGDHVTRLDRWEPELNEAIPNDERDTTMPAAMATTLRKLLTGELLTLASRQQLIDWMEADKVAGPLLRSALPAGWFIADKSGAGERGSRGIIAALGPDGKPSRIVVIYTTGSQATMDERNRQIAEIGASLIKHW
VIM-2 confirm 2: confirmation of P. aeruginosa VIM-2 metallo-beta-lactamase inhibitors | shares compounds with VIM-2 inhibitor | purified VIM-2, nitrocefin hydrolysis, epi-absorbance | inhibition, % at 5.6 µM | 96% of 1,300 active | AID 2187;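 active = inhibition of the VIM-2 beta-lactamase enzyme above about 11% from the earlier first-round screen, limit read from the data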
Hits are given with their value. Sampled rows, rich in hits. Any-hit rate of the full collection: about 2.7%.

CCOC(=O)c1cnc2ccc(C(=O)OC)cc2c1NCCCN1CCOCC1 was read as M18AAP inhibitor inactive, IMP-1 inh-1 inactive, VIM-2 inhibitor 70, IMP-1 inh-2 inactive, VIM-2 FRET ctr inactive, TEM-1 counter inactive and VIM-2 confirm 2 82.
`O=C(c1cc2ccccc2o1)N1CCN=C1SCc1cccc(F)c1` gave M18AAP inhibitor inactive, IMP-1 inh-1 inactive, CTSL1 counter inactive and VIM-2 inhibitor inactive.
Screening Cc1ccc(Nc2c3c(nc4ncnn24)CC(C)CC3)cc1 (configuration not stated) returned M18AAP inhibitor inactive, IMP-1 inh-1 inactive, CTSL1 counter inactive and VIM-2 inhibitor inactive.
Cc1ccc(Nc2c3c(nc4ncnn24)CCC3)cc1 was read as M18AAP inhibitor inactive, IMP-1 inh-1 inactive, CTSL1 counter inactive, VIM-2 inhibitor 17.2, IMP-1 inh-2 inactive, VIM-2 FRET ctr inactive, TEM-1 counter inactive and VIM-2 confirm 2 24.1.
Cc1c(C)c2c(OCC(=O)N[C@@H](C)C(=O)O)cc3c(c2oc1=O)CCC(C)(C)O3 was read as M18AAP inhibitor inactive, IMP-1 inh-1 inactive, CTSL1 counter inactive, VIM-2 inhibitor 46.2, IMP-1 inh-2 inactive, VIM-2 FRET ctr 69.8, TEM-1 counter inactive and VIM-2 confirm 2 53.1.
Screening CCN(CC)C(=O)CSc1nc2ccccc2c(=O)n1CC returned M18AAP inhibitor inactive, IMP-1 inh-1 inactive, CTSL1 counter inactive and VIM-2 inhibitor inactive.
`Cc1c(C)c2c(OCC(=O)Nc3cccnc3)cc3c(c2oc1=O)CCC(C)(C)O3` gave M18AAP inhibitor inactive, IMP-1 inh-1 inactive, CTSL1 counter inactive, VIM-2 inhibitor 41.5, IMP-1 inh-2 inactive, VIM-2 FRET ctr inactive, TEM-1 counter inactive and VIM-2 confirm 2 51.9.
O=C(c1ccsc1)N1CCCC(N2CCN(c3cccc(Cl)c3)CC2)C1 (configuration not stated) was read as M18AAP inhibitor inactive, IMP-1 inh-1 inactive, CTSL1 counter inactive and VIM-2 inhibitor inactive.
`Nc1ccccc1SCC(=O)Nc1ccc2c(c1)OCCO2` gave M18AAP inhibitor inactive, IMP-1 inh-1 inactive, CTSL1 counter inactive and VIM-2 inhibitor inactive.
`Cc1cc(=O)oc2c3c(cc(OCC(=O)NCc4ccncc4)c12)OC(C)(C)CC3` gave M18AAP inhibitor inactive, IMP-1 inh-1 inactive, CTSL1 counter inactive and VIM-2 inhibitor inactive.
Screening CN(C)c1cc[n+](CC(=O)Nc2ccc(OC(F)F)cc2)cc1 returned M18AAP inhibitor inactive, IMP-1 inh-1 inactive, CTSL1 counter inactive and VIM-2 inhibitor inactive.
CCOC(=O)c1c(C)n(-c2ccc(C)cc2)c2ccc(OCC(O)CN3CCN(C)CC3)cc12 (configuration not stated) was read as M18AAP inhibitor inactive, IMP-1 inh-1 inactive, VIM-2 inhibitor 15, IMP-1 inh-2 inactive, VIM-2 FRET ctr inactive, TEM-1 counter inactive and VIM-2 confirm 2 26.
`COc1ccccc1C(=O)Nc1ccnn1C1CCN(Cc2cnn(C)c2C)CC1` gave M18AAP inhibitor inactive, IMP-1 inh-1 inactive, CTSL1 counter inactive, VIM-2 inhibitor 57, IMP-1 inh-2 inactive, VIM-2 FRET ctr inactive, TEM-1 counter inactive and VIM-2 confirm 2 inactive.
For Nc1c(C(=O)NCCc2ccc(Cl)cc2)sc2ccc(S(=O)(=O)N3CCCCC3)cc12 the results were M18AAP inhibitor inactive, IMP-1 inh-1 inactive, CTSL1 counter inactive and VIM-2 inhibitor inactive.
`COc1ccccc1NC(=S)N/N=C/c1ccc(O)cc1` gave M18AAP inhibitor inactive, IMP-1 inh-1 inactive, CTSL1 counter inactive and VIM-2 inhibitor inactive.
Screening CC1CCCCN1S(=O)(=O)c1ccc(C(=O)Nc2sccc2C(N)=O)cc1 (configuration not stated) returned M18AAP inhibitor inactive, IMP-1 inh-1 inactive, CTSL1 counter inactive and VIM-2 inhibitor inactive.
COC(=O)c1ccc(S(=O)(=O)NCc2ccccn2)n1C was read as M18AAP inhibitor inactive, IMP-1 inh-1 inactive, CTSL1 counter inactive and VIM-2 inhibitor inactive.
Screening Cn1c(C(=O)NC2CCCC2)cc2c(=O)n(C)c3ccccc3c21 returned M18AAP inhibitor inactive, IMP-1 inh-1 inactive, CTSL1 counter inactive, VIM-2 inhibitor 18, IMP-1 inh-2 inactive, VIM-2 FRET ctr inactive, TEM-1 counter inactive and VIM-2 confirm 2 21.
`CC1=CCC2C(=O)N(c3ccc(OC(=O)c4ccco4)cc3)C(=O)C2C1` (configuration not stated) gave M18AAP inhibitor inactive, IMP-1 inh-1 inactive, CTSL1 counter inactive and VIM-2 inhibitor inactive.
Screening O=C(O)c1c(C(=O)O)c(-c2ccc(Br)cc2)n2c1CSC2 returned M18AAP inhibitor inactive, IMP-1 inh-1 inactive, CTSL1 counter inactive, VIM-2 inhibitor 43.2, IMP-1 inh-2 inactive, VIM-2 FRET ctr 68.0, TEM-1 counter inactive and VIM-2 confirm 2 50.2.
`Cc1ccc(S(=O)(=O)N2[C@@H](c3ccc(F)cc3)C(C(=O)O)=CC[C@H]2c2cccs2)cc1` gave CTSL1 counter inactive.
COc1ccc(-c2cc3c(=O)n(CC(=O)NCCCN4CCC(N5CCCCC5)CC4)nc(C)n3n2)cc1 was read as M18AAP inhibitor inactive, IMP-1 inh-1 inactive, CTSL1 counter inactive, VIM-2 inhibitor 24, IMP-1 inh-2 inactive, VIM-2 FRET ctr inactive, TEM-1 counter inactive and VIM-2 confirm 2 32.
`CCNC(=O)c1cc(Br)ccc1Cl` gave M18AAP inhibitor inactive, IMP-1 inh-1 inactive, CTSL1 counter inactive and VIM-2 inhibitor inactive.
`Cc1c(OCC(=O)NC2CCN(Cc3ccccc3)CC2)ccc2c3c(c(=O)oc12)CCC3` gave M18AAP inhibitor inactive, IMP-1 inh-1 inactive, CTSL1 counter inactive, VIM-2 inhibitor 35.6, IMP-1 inh-2 inactive, VIM-2 FRET ctr inactive, TEM-1 counter inactive and VIM-2 confirm 2 45.3.
For CCCCN(CC)CCCNC(=O)c1cc2c(=O)n(C)c3ccccc3c2n1C the results were M18AAP inhibitor inactive, IMP-1 inh-1 inactive, CTSL1 counter inactive, VIM-2 inhibitor 25, IMP-1 inh-2 inactive, VIM-2 FRET ctr inactive, TEM-1 counter inactive and VIM-2 confirm 2 30.
`CCOC(=O)c1cnc2c(cnn2C)c1NCCCn1ccnc1` gave M18AAP inhibitor inactive, IMP-1 inh-1 inactive, CTSL1 counter inactive, VIM-2 inhibitor 75, IMP-1 inh-2 inactive, VIM-2 FRET ctr inactive, TEM-1 counter inactive and VIM-2 confirm 2 81.
`Cc1cccn2c(=O)c3cc(C(=O)NCCN4CCOCC4)n(C)c3nc12` gave M18AAP inhibitor inactive, IMP-1 inh-1 inactive, CTSL1 counter inactive, VIM-2 inhibitor 19, IMP-1 inh-2 inactive, VIM-2 FRET ctr inactive, TEM-1 counter inactive and VIM-2 confirm 2 28.

Source: PubChem (The Scripps Research Institute Molecular Screening Center)
